Series [1] in a line: Inhibition of sodium channel (unknown origin). Set-up: species or system Homo sapiens.
For another series, the system named is Mus musculus. Kind of series: Hepatotoxicity in chimeric mouse with humanized liver infected with HBV genotype D assessed as decrease in human albumin level in mouse serum at 200 mg/kg, sc qd for 28 days. Type of series: toxicity, organism-based. Particulars: in vivo, 672 h. A digest of the protocol:
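Cytotoxicity to human hepatocytes was judged in HBV genotype D-infected chimeric mice (≥70% human hepatocyte replacement) by tracking serum human albumin over time. Dosing was once daily for 28 days at 200 mg/kg s.c., with oral saline and oral entecavir 0.03 mg/kg as controls.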

In another series the test system is HBV genotype D. Kind of series: Antiviral activity against HBV genotype D infected in primary human hepatocytes assessed as inhibition of viral DNA level by qPCR analysis. The conditions noted are these: Hepatitis B virus. The class given is functional, organism-based. A digest of the protocol:
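Primary human hepatocytes isolated from naive chimeric mice with humanized liver and infected with HBV genotype D; HBV DNA in culture supernatant quantified by qPCR to derive EC50.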
(In general: Quantitative PCR measures a nucleic acid by following its amplification.)

Series [2] in a line: Drug uptake in C57BL/6 mouse liver at 50 mg/kg, sc after 24 hrs by LC-MS/MS analysis. Type of series: ADME, organism-based. The conditions noted are these: read-out: Drug uptake. A digest of the protocol: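 C57BL/6 mice dosed subcutaneously once at 50 mg/kg, given to bypass first-pass metabolism; compound measured in plasma (ng/mL) and liver (ng/g) 24 h after dosing.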
For the next series, the system named is HepG2. Briefly: Cytotoxicity against human HepG2 cells after 4 to 6 days by resazurin assay. Type of series: cell-based. Particulars: hepg2. Background: The colour change of resazurin is a common sign of viable cells or microbes.
Series [3] can be described thus: Kinetic solubility of the compound at pH 7.4 after 4 hrs by UPLC-UV analysis. Type of series: physicochemical. The conditions noted are these: buffer, read-out: Kinetic_solubility.
A short description of series [4]: Drug uptake in humanized mouse liver at 200 mg/kg, sc after 24 hrs by LC-MS/MS analysis. The class given is ADME, organism-based. Particulars: read-out: Drug uptake. A digest of the protocol: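 Uninfected humanized mice given 50 or 200 mg/kg subcutaneously once daily as a methocel suspension for 8 days; liver concentration measured 24 h after dosing.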
Series [5] is described as follows: Plasma concentration in humanized mouse at 200 mg/kg, sc after 24 hrs by LC-MS/MS analysis. The class given is ADME, organism-based.
A short description of series [6]: Inhibition of calcium channel (unknown origin). Set-up: species or system Homo sapiens.
The target of a further series is Cytochrome P450 3A4 (Homo sapiens, UniProt P08684). Kind of series: Inhibition of CYP3A4 (unknown origin). Type of series: ADME.
Chain of Cytochrome P450 3A4 (P08684 whole entry): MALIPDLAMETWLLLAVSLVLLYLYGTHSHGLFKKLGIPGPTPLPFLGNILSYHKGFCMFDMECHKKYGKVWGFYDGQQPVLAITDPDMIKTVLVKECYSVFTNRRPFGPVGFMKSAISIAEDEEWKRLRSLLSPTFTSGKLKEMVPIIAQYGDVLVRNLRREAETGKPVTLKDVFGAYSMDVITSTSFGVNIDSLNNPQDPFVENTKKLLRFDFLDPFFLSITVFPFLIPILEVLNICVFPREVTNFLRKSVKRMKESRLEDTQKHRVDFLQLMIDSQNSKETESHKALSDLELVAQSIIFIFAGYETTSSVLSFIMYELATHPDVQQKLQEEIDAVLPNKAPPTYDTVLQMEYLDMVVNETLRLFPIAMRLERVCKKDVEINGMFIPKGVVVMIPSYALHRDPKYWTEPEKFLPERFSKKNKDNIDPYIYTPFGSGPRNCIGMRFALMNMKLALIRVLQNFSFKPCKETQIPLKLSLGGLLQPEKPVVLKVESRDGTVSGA
Series [7] can be described thus: Cmax in C57BL/6 mouse at 50 mg/kg, sc by LC-MS/MS analysis. The class given is ADME, organism-based. Set-up: dose 50 mg/kg, route subcutaneous. The conditions noted are these: in vivo.

Converted amounts (≈) assume the structure as drawn. Some results are limits rather than exact numbers.

For `Cc1cc(NC(=O)c2cccc(S(=O)(=O)N[C@H]3CCOC3)c2)ccc1F`, the IC50 (in [1]; in [6]; at Cytochrome P450 3A4) was more than 10 µM throughout. The Activity entry with Mus musculus is “Non-Toxic”. Besides, in the series on HBV genotype D, the EC50 was determined as 0.2 µM. Besides, the concentration at 24 h was 1300 ng/g in [2], 4880 ng/g in series [4] and 1820 ng/mL in series [5]. The same compound showed a 20% effect concentration (EC20) in the series with HepG2 of 10 to 30 µM. Besides, in series [3], the solubility kinetic at 4 h stood at 82 µM (≈ 31 µg/mL). Further, the Cmax in series [7] was found to be 3370 ng/mL.

Usually IC50 stands for the concentration at which inhibition is half-maximal. What is called EC50 is the concentration that produces a half-maximal response. As a reminder, the EC20 is the point of the concentration-response curve where the effect stands at 20%. For orientation: Cmax means the highest concentration seen after dosing.

The values above are taken from ChEMBL document CHEMBL4138314, “Synthesis and Evaluation of N-Phenyl-3-sulfamoyl-benzamide Derivatives as Capsid Assembly Modulators Inhibiting Hepatitis B Virus (HBV)” (J Med Chem, 2018).
